We go through eight molecules from ChEMBL document CHEMBL1133641, “A new class of potential chloroquine-resistance reversal agents for Plasmodia: syntheses and biological evaluation of 1-(3'-diethylaminopropyl)-3-(substituted phenylmethylene)pyrrolidines” (2000).

For assay [1], the species on record is Mus musculus. Kind of assay: (§1) In Vitro evaluation on percentage inhibition in Heme Oxygenase at concentration 100 (uM) of infected host. In short, it runs like this: (§2)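 Heme oxygenase from liver of P. yoelii-infected host, post-mitochondrial fraction, run as the host-enzyme counterpart to the cell-free parasite assay. Test compounds at 10-100 µM were preincubated in the assay system for 10 min before starting the reaction. Activity was followed by bilirubin formation and reported as percent inhibition.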

For assay [2], the species on record is Mus musculus. Put plainly: In Vitro evaluation on percentage inhibition in Heme Oxygenase at concentration 50 (uM) of infected host. In short, it runs like this: as §2
The test system of assay [3] is Plasmodium yoelii nigeriensis. Put plainly: In Vitro inhibition of Heme Oxygenase in Cell-free parasite Plasmodium yoelii at concentration 50 uM. The class given is functional. In short, it runs like this:
(§3)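 Heme oxygenase activity was measured as bilirubin formation in a post-mitochondrial fraction. The parasite enzyme came from cell-free P. yoelii, isolated from infected blood by density gradient centrifugation and saponin lysis. The host enzyme came from infected liver. Compounds were tested at 10–100 µM and preincubated for 10 min before the reaction was started.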

Assay [4] concerns Plasmodium yoelii nigeriensis. Put plainly: In Vitro inhibition of Heme Oxygenase in Cell-free parasite Plasmodium yoelii at concentration 100 uM. The format is functional. In short, it runs like this:
as §3

The test system of assay [5] is Plasmodium yoelii nigeriensis. Kind of assay: Inhibition of heme oxygenase in Plasmodium yoelii nigeriensis isolated from infected mice (Mus musculus) (oral). The class given is functional. In outline: (§4)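 Swiss albino mice carried P. yoelii nigeriensis tolerant to CQ up to 120 mg/kg. They received compound orally at 15 mg/kg body wt for 5 days. Parasites were then isolated from blood by density gradient centrifugation and saponin lysis, and enzyme inhibition was measured as percent inhibition.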

Assay [6] deals with T1, Glutathione S-transferase (Plasmodium yoelii yoelii) (UniProt Q7REH6).
T1 sequence (whole entry): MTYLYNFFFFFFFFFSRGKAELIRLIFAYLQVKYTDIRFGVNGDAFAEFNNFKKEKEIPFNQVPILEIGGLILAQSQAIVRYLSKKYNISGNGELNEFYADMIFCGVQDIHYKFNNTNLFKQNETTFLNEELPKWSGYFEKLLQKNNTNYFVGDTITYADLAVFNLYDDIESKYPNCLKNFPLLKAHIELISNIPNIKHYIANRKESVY
Kind of assay: Inhibition of Glutathione S-transferase in Plasmodium yoelii nigeriensis isolated from infected mice (Mus musculus) (oral). The following applies: concentration not given here. In outline: as §4

Assay [7] has as its system Plasmodium yoelii nigeriensis. Put plainly: In Vitro inhibition of Heme Oxygenase in Cell-free parasite Plasmodium yoelii at concentration 50 uM;NI denotes nil inhibition. The class given is functional. In outline:
as §3

The test system of assay [8] is Plasmodium yoelii nigeriensis. Put plainly: In Vitro inhibition of Heme Oxygenase in Cell-free parasite Plasmodium yoelii at concentration 100 uM;NI denotes nil inhibition. The format is functional. In outline:
as §3

The subject of assay [9] is Plasmodium yoelii nigeriensis. Kind of assay: In Vitro inhibition of Heme Oxygenase in Cell-free parasite Plasmodium yoelii at concentration 10 uM. The format is functional. In short, it runs like this: as §3
Assay [10] deals with Plasmodium yoelii nigeriensis. Put plainly: In Vitro inhibition of Heme Oxygenase in Cell-free parasite Plasmodium yoelii at concentration 10 uM;NI denotes nil inhibition. The format is functional. In outline:
as §3

Assay [11] in a line: In Vitro evaluation on percentage inhibition in Heme Oxygenase at concentration 50(uM) of infected host. In outline:
as §3

Assay [12] has as its system Plasmodium yoelii nigeriensis. Kind of assay: In Vitro evaluation on percentage inhibition in Heme Oxygenase at concentration 100(uM) of Cell-free parasite Plasmodium yoelii. The format is functional. In outline:
as §3

The nature of assay [13]: as §1. In short, it runs like this: as §3
The test system of assay [14] is Plasmodium yoelii nigeriensis. Put plainly: In Vitro evaluation on percentage inhibition in Heme Oxygenase at concentration 100 (uM) of Cell-free parasite Plasmodium yoelii. The format is functional. In outline: as §3
For assay [15], the system named is Plasmodium yoelii nigeriensis. Kind of assay: Inhibition of heme oxygenase in Plasmodium yoelii nigeriensis isolated from infected mice (Mus musculus) (oral); NI denotes no inhibition. The format is functional, organism-based. In short, it runs like this: as §4
Assay [16] can be described thus: In Vitro evaluation on percentage inhibition in Heme Oxygenase at concentration 10 (uM)of infected host. In outline: as §3
Assay [17] deals with T1, Glutathione S-transferase (Plasmodium yoelii yoelii). Put plainly: Inhibition of Glutathione S-transferase in Plasmodium yoelii nigeriensis isolated from infected mice (Mus musculus) (oral); NI denotes nil inhibition. In outline:
as §4

The species entered for assay [18] is Mus musculus. Put plainly: In Vitro inhibition of Heme Oxygenase in Plasmodium yoelii (host) at concentration 100 uM. The class given is functional. In outline: (§5)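 In vitro heme oxygenase, cell-free: post-mitochondrial fractions of P. yoelii parasites and of infected host liver. Test compounds at 10-100 µM were preincubated 10 min in the assay system before the enzyme reaction started. Activity was followed as bilirubin formation and expressed as % inhibition.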

Assay [19] is filed under the species Mus musculus. Kind of assay: In Vitro inhibition of Heme Oxygenase in Plasmodium yoelii (host) at concentration 10 uM. The class given is functional. In short, it runs like this:
as §3

The species named for assay [20] is Mus musculus. Put plainly: In Vitro inhibition of Heme Oxygenase in Plasmodium yoelii (host) at concentration 50 uM. The format is functional. In short, it runs like this: as §5
The subject of assay [21] is Plasmodium yoelii nigeriensis. Kind of assay: In Vitro inhibition of Heme Oxygenase in Cell-free parasite Plasmodium yoelii at concentration 50 uM; NI denotes nil inhibition. The class given is functional. In short, it runs like this: as §3
Assay [22] relates to Plasmodium yoelii nigeriensis. Put plainly: Inhibition of heme oxygenase in Plasmodium yoelii nigeriensis isolated from infected mice (Mus musculus) (oral); NI denotes nil inhibition. The class given is functional, organism-based. In outline: as §4

Activity calls are given as the source filed them. No cut-off for these calls is given here.

For orientation: inhibition means the percentage by which the read-out fell short of the control. Read a high inhibition as a response far below the control. As to `COc1ccc(CCN(C)CCCC(C#N)(c2ccc(OC)c(OC)c2)C(C)C)cc1OC` (stereo not given), the inhibition was determined as 19% in assay [1], 15% in assay [2], 100% in [3] and 100% in [4].

The term Inhibition denotes the percentage by which the read-out fell short of the control. High values mean a response far below the control, low ones a response near the control. Take `CCN(CC)CCCN1CC/C(=C\c2ccc(OC)c(OC)c2)C1`: the Inhibition in assay [5] amounted to 100%. Further, the inhibition in assay [6] came to 80%; in assay [3], 100%; in assay [4] it was 100%; in assay [9], 100%. For the same molecule, the NI entry in assay [7], in assay [8] and in assay [10] was “No inhibition” each time.

Regarding `COc1ccc([C@@H]2Sc3ccccc3N(CCN(C)C)C(=O)[C@@H]2OC(C)=O)cc1`, the inhibition in assay [11] is 41%; in [3], 12.5%; in assay [12], 29%; in [13], 84%.

Turning to `CN(C)CCCN1c2ccccc2Sc2ccc(Cl)cc21`, the inhibition in assay [14] turned out to be 100%; in assay [3], 85%.

Take `CCN(CC)CCCN1CC/C(=C\c2ccccc2)C1`: the inhibition in assay [11] amounted to 65%; in assay [16], 10%; in assay [3], 64%; in assay [4], 82%; in [13], 65%; in assay [9] it was 52%. The NI result in assay [15] was “inactive”. The NI entry in [17] is “No inhibition”.

Take `CCN(CC)CCCN1CC/C(=C\c2ccc(OCc3ccccc3)cc2)C1`: the inhibition came to 69% in assay [18]; 24% in [19]; 37% in [3]; 63% in [20]; 64% in assay [4]; 28% in assay [9]. Moreover, in [15], the NI entry was “inactive”. Besides, the NI result in assay [17] was “No inhibition”.

Consider `CCN(CC)CCCN1CC/C(=C\c2ccc3c(c2)OCO3)C1`, for which the inhibition was found to be 10% in assay [6], 100% in [3], 100% in assay [4] and 100% in assay [9]. The NI entry in [8], in assay [21], in assay [22] and in assay [10] was “No inhibition” in each case.

With `CCN(CC)CCCN1CC/C(=C\c2ccc(OCCN3CCCC3)cc2)C1`, the Inhibition in [5] came out at 79%. The inhibition turned out to be 90% in assay [6], 100% in assay [3], 100% in assay [4] and 100% in [9]. The NI entry in assay [7], in assay [8] and in assay [10] was “No inhibition” in each case.
